assay: Toxicity liver stage against HepG2, at 10uM; assay type: cell-based; set-up: test concentration 10 uM, cell line HepG2-A16-CD81EGFP; settings: human, HepG2-A16-CD81EGFP cells; read-out: INHIBITION
In short: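 Uninfected HepG2-A16-CD81EGFP cells, 3 × 10^3 per well, 1536-well, plated on prespotted compound at 10 μM final, parasite-free screening media added to match infected plates; puromycin 10 μM positive, DMSO 0.5% negative; run in parallel with 48 h PbLuc assay at 37 °C, 5% CO2; viability by CellTiter-Glo luminescence, normalized to controls.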

Compound | cytotoxicity at 10 µM
O=C(N[C@H]1CN(C2CCOCC2)C[C@@H]1C1CC1)c1cc(O)no1 | 8.4%
Cc1c(C2CC(=O)Nc3c2cnn3C(C)C)cnn1C (centres undefined) | -6.72%
CN(C)C(=O)c1cccc(CN2CCOC(Cn3cncn3)C2)c1 (centres undefined) | -3.75%
c1ccc(OC[C@H]2CCC[C@]23CN(Cc2nccs2)CCO3)nc1 | 3.34%
O=C(Nc1cccnc1)[C@H]1C[C@H]2OCC[C@H]2N(CC2CC2)C1 | 4.7%
COCCN1C[C@H](OCc2csc(C)n2)[C@H]2COC[C@H]21 | -6.08%
Cc1csc(N2CCN(C(=O)CCc3nccs3)CC2)n1 | -3.68%
CCOc1ccc(N(CC(=O)c2ccccc2)C2=NCCCCC2)cc1 | -2.02%
CCN(Cc1cccc(C(=O)Nc2ncc(C)s2)c1)[C@H]1COC[C@@H]1O | -2.61%
CCOC(=O)N[C@H]1C[C@@H](C(=O)NCCc2cccc(Cl)c2)N(C)C1 | -3.79%
CN(Cc1noc(C2CC2)n1)C1CCN(CC(=O)N2CCOCC2)C1 (centres undefined) | -5.25%
Cc1noc([C@H]2C[C@H]3OCC[C@H]3N(S(=O)(=O)C3CC3)C2)n1 | -10.5%
Cc1cc(C)n(CNc2nonc2C(N)=O)n1 | -13%
CS(=O)(=O)N1CCC2(CCN(C(=O)c3cccs3)CC2)CC1 | -108%
O=C(CCCOc1ccccc1F)NCCCC(=O)Nc1cn[nH]c1 | -11.1%
COc1cccc(N2CCN(C(=O)C(C)Oc3ccccc3)CC2=O)c1 (centres undefined) | -4.73%
Cc1ccnc(N2C[C@H]3CC[C@@H](C2)N(CC2CCC2)C3=O)n1 | 11.4%
O=C(NCc1ccccc1)N1CCC2(CC(=O)N(c3ccccc3)C2)C1 (centres undefined) | 2.61%
CS(=O)(=O)NCC1CCCN(C(=O)COCc2ccccc2)C1 (centres undefined) | -7.59%
CN(Cc1ccc2nsnc2c1)C(=O)CCc1cc2n(n1)CCCNC2 | -4.62%
CSc1ccc(C(=O)C2CCCN(C(=O)Cn3cnnn3)C2)cc1 (centres undefined) | -1.57%
CC(=O)N1CCCN(Cc2cc(F)cc(Br)c2)CC1 | 7.72%
CN(C(=O)c1ccc[nH]1)C1CC(=O)N(Cc2ccccc2)C1=O (centres undefined) | 8.02%
Cn1cnc2c1C(C(=O)N1CCCC1)N(CC1CC1)CC2 (centres undefined) | 6.37%
CC(c1ccccc1)N1CCC(NC(=O)CCc2ccsc2)CC1 (centres undefined) | 0.91%
N#Cc1ccc(NC2CCN(c3ncccn3)CC2)cc1C(F)(F)F | 27.5%
CCOC(=O)C1(Cc2cccc(OC)c2)CCCN(Cc2ncc[nH]2)C1 (centres undefined) | 3.86%

Compound | cytotoxicity at 10 µM
Cc1nc(CN(C)C(=O)Nc2cnn(CC3CCCO3)c2)cs1 (centres undefined) | 5.53%
CC(C)N(Cc1cccc(F)c1)Cc1nc2c(cnn2C)c(=O)[nH]1 | -10.5%
Cc1cnn(CCNCc2c(C)nn(Cc3ccccc3)c2C)c1 | -3.46%
CS(=O)(=O)NCC(=O)N1CCCC1c1noc(C2CC2)n1 (centres undefined) | 14.2%
COCC1(CNc2cc(C(C)C)nc(N)n2)CC1 | 29.4%
CN(CCO)Cc1nnc(C2CCN(C(=O)c3cc[nH]c3)CC2)n1C | 1.37%
Cc1ccc(NC2CCN(C(=O)C(C(C)C)n3cncn3)CC2)nn1 (centres undefined) | -3.01%
Cc1cc(N2CCCC3(CN(C)C(=O)O3)C2)c2cc3c(cc2n1)OCO3 (centres undefined) | -5.05%
O=C(NC1CCCC1)N1C[C@H]2CN(c3ccccn3)C[C@@]2(C(=O)O)C1 | 6.12%
CC(C(=O)NCc1ccc(-n2cncn2)nc1)S(C)(=O)=O (centres undefined) | 7.41%
CC(NC(=O)NCCn1ccnc1)c1ccc2c(c1)OCCO2 (centres undefined) | -9.44%
CN(C)CCNC(=O)CNC(=O)N1CCc2c([nH]c3ccc(Cl)cc23)C1 | 7.36%
Brc1cccc(-c2nnc(CNCCn3cccn3)o2)c1 | -9.59%
CSCC(=O)NS(=O)(=O)c1ccc(C#N)c(C(F)(F)F)c1 | 17.2%
C[C@@H]1CN(C(=O)CSc2nncn2C)C[C@@]1(O)C1CC1 | -15.7%
CC(Nc1cccc(CN2CCOC2=O)c1)C(=O)Nc1ccccc1F (centres undefined) | -5.25%
CC(C)c1nccn1CCn1cnc2ccsc2c1=O | 4.4%
COc1cccc(-c2cccc(N3CCC(N[C@@H]4CCOC4)CC3)c2)c1 | -12.7%
N#Cc1cccc(N2CCCC3(C2)CN(c2nncs2)CCO3)c1 (centres undefined) | 0.922%
O=S(=O)(N1CCCCC1)N1CCCN(CC2CCCO2)CC1 (centres undefined) | -3.94%
O=C(O)c1coc(COc2cccc(F)c2)n1 | 0.523%
COc1ccc(C(=O)N2CC(=O)N(C3CCC3)CC(O)C2)c(OC)c1 (centres undefined) | -0.373%
CNC(=O)[C@@H]1COC[C@H]2CN(C(=O)c3ccc(C)c(C)c3)C[C@H]21 | 11.6%
Cc1nnc([C@]23COC[C@H]2CN(Cc2cccs2)C3)o1 | -3.34%
Cc1cc(C)c(CNC(=O)NCCNc2ccccn2)c(=O)[nH]1 | -37%
CCOC(=O)C1(Cc2cccc(OC)c2)CCN(Cc2ccon2)CC1 | 2.61%
COCC(=O)Nc1cnc(N2CCCC2)nc1 | -5.93%

Compound | cytotoxicity at 10 µM
O=C(O)C1CN(c2cncc(Cc3ccccc3)n2)C1 | 0.885%
CC(C)NC(=O)CSc1nc2c(cnn2CCO)c(=O)[nH]1 | -8.72%
CC(C)N1CCCC(C(=O)N2CCN(c3nsc4ccccc34)CC2)C1 (centres undefined) | 2.81%
CN(C)c1ncc(CNS(=O)(=O)c2cc(F)ccc2Cl)n1C | 6.69%
O=C([C@@H]1COC[C@H]2CN(C3CCCC3)C[C@H]21)N1CCC(F)CC1 | -103%
c1ccc(CN2CCCC(Cn3cncn3)C2)nc1 (centres undefined) | -9.93%
Cc1cc(CN(C)C2CCCN(Cc3noc(C4CC4)n3)C2)no1 (centres undefined) | -10.8%
COCCNC(=O)[C@H]1C[C@@H]2CCN(c3ncccn3)C[C@@H]2O1 | -0.785%
O=C(Cc1c(F)cccc1Cl)NC1CCCCNC1=O (centres undefined) | 1.91%
Fc1ccc(NCc2ncc[nH]2)cc1Br | 3.76%
CCN(CC)C(=O)CNC(=O)c1cnc(-c2ccccc2)nc1 | 12.7%
Cc1nccnc1N1CC[C@@H](NC(=O)c2cnccn2)[C@H](O)C1 | -11.3%
Cc1nn(C)c(C)c1NC(=O)c1cccc(CN2C[C@H]3CC[C@@H](C2)N3)c1 | -0.277%
CC(NCCCN1CCCC1=O)c1cc(Br)ccc1O (centres undefined) | -1.41%
Cc1nc2cc(-c3nccn3C)nn2c(N2CCCC(CO)C2)c1C (centres undefined) | -4.38%
COCCCN1Cc2cccc(NC(=O)c3ccccc3Cl)c2C1 | -4.34%
CC(O)CN(C(=O)NC1CCN(CC2CCCCC2)CC1)C(C)C (centres undefined) | 7.46%
COc1ccc(OCC(=O)NS(=O)(=O)c2cc(F)ccc2F)cc1 | -19.5%
Cc1cccc(OCCN2CCCC(c3cc(C(N)=O)[nH]n3)C2)c1 (centres undefined) | -11.9%
N#Cc1cccc(NC(=O)N2CCCC(N3CCCC3=O)C2)c1 (centres undefined) | 7.92%
CNC(=O)CN1CCO[C@H]2CN(CC3CC3)C[C@H]21 | 6.25%
CCc1cnc(CN(C(C)=O)C2CCN(Cc3nccn3C)C2)o1 (centres undefined) | -8.13%
Cc1nccn1CCC1CCCCN1Cc1ccncc1 (centres undefined) | 35.2%
CC(C)(C)n1ncc2c1NC(=O)CSC2c1ccc2c(c1)OCCO2 (centres undefined) | -1.74%
Cc1cc(C[C@@H]2COC[C@@H]2NC(=O)CCN2Cc3ccccc3C2)on1 | 3.86%

Reference: ChEMBL document CHEMBL4513216, “Probing the Open Global Health Chemical Diversity Library for Multistage-Active Starting Points for Next-Generation Antimalarials” (ACS Infect Dis, 2020)
